Screens deposited in PubChem by several laboratories.
DNA FID counter: counter-screen for HCV NS3 helicase inhibitors: DNA intercalator displacement; 290,000 compounds, 0.17% hits; inhibition, % at 7.9 µM; AID 1845; DNA fluorescent intercalator displacement, fluorescence; in the data active means inhibition above about 37%;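 further: higher means more ethidium bromide displaced from hairpin DNA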
VIM-2 inhibitor: blocks Pseudomonas aeruginosa VIM-2 metallo-beta-lactamase; AID 1527; purified VIM-2, nitrocefin hydrolysis, epi-absorbance fluorescence; inhibition, % at 5.6 µM; 290,000 compounds, 0.89% hits;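 active means inhibition above the mean of all tested compounds plus 3 SD, cutoff set per screening run, cut at about 7.5% in these data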;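 further: red hydrolysis product quenches plate fluorescence so inhibitors raise well fluorescence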
NALP1 inh: NALP1 inhibition. 280,000 compounds, 0.61% hits. inhibition, % at 10 µM. S. cerevisiae NALP1/ASC/caspase-1 growth, X-gal OD620, 72 h; in the data active means inhibition mostly above about 24%, no sharp cut-off; inactive means mostly below about 32%
SUMO Mot1 rescue: inhibitors of SUMOylation pathway: yeast Mot1-301 growth rescue; S. cerevisiae Mot1-301 growth rescue, ATP luminescence, 38.5C; percent above DMSO median, 100 means doubled; growth rescue, % at 18.8 µM; 320,000 compounds, 1% hits; AID 2716;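 active means every valid replicate shows activation above 250% relative to neutral control wells; inactive means the rest, any valid replicate at or below 250%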
SUMO HTRF inh: SUMOylation inhibition | 290,000 compounds, 0.36% hits | HTRF SUMOylation assay, SAE1/SAE2 + UBC9, in vitro | P63279 | inhibition, % at 35 µM; in the data active means inhibition above about 50%, passing the limit was not always enough
Target sequence (P63279 whole entry, looked up): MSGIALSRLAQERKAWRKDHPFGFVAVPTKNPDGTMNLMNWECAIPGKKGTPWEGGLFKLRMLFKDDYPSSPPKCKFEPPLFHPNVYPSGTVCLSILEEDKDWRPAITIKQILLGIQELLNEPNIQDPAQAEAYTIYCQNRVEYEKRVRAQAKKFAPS
IMP-1 inh: inhibitors of Pseudomonas aeruginosa IMP-1 metallo-beta-lactamase | purified IMP-1, nitrocefin hydrolysis, epi-absorbance fluorescence | inhibition, % at 5.6 µM | 290,000 compounds, 0.45% hits | AID 1556;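 active means inhibition above the mean plus 3 SD of all compounds in the same screening run, cut at about 4.5% in these data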
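Assay system: purified IMP-1; Quantity: IMP-1 0.2 nM before substrate addition; Medium: HEPES buffer pH 7.1 with ZnSO4 and Brij 35; Incubation: 15 min enzyme–compound preincubation, then 25 min nitrocefin reaction, 25 °C; Signal: fluorescence quenching readout, ex 480/em 530 nm; Controls: DMSO with and without IMP-1; Repeats: singlicate testing.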
Large screens that a line does not name were inactive; ! = a repeat was not active. A selection: hits, their analogues and other compounds. The true share with any hit is near 2.9%.

Cn1c(N)c(C(=O)CSc2ncn[nH]2)c(=O)n(C)c1=O	none
O=C(c1cccc(O)c1)N1CCN(C(=O)C2CC2)CC1	none (no result: DNA FID counter, VIM-2 inhibitor, NALP1 inh, SUMO HTRF inh, IMP-1 inh)
FC(F)(F)c1ccccc1NC1=NCCC1	none
COc1ccc2nc(/C(C#N)=C\c3ccc(C(=O)O)cc3)[nH]c2c1	SUMO HTRF inh 52.3
CNC(=S)Nc1ccc(Cc2ccncc2)cc1	none
COc1cccc(NC(=O)Cn2c3ccccc3c3nc4n(c(=O)c32)CCCS4)c1	IMP-1 inh 4.8 (no result: SUMO HTRF inh)
CCC(C)Nc1cc(C)nc2ncnn12 (stereo not drawn)	SUMO Mot1 rescue active
O=c1c(-c2n[nH]c(=S)o2)cccn1Cc1ccccc1	none
Cc1noc2ncnc(Sc3ccc(Cl)cc3)c12	SUMO Mot1 rescue 324
Cc1ccccc1NS(=O)(=O)c1ccc2c3c(cccc13)C(=O)N2C	SUMO Mot1 rescue 351.0
COCc1cc(C)nc(N2CCN(Cc3ccccc3)CC2)c1C#N	NALP1 inh 41
O=C(NCCO)C(=O)NCC1OCCCN1S(=O)(=O)c1ccc2c(c1)OCCO2 (stereo not drawn)	none
CCN(C(=O)c1cc2c(=O)n3cccc(C)c3nc2s1)C1CCCCC1	VIM-2 inhibitor 9.0
CC(c1ccc(F)cc1)n1cc(S(=O)(=O)N2CCCC2)ccc1=O (stereo not drawn)	none (no result: DNA FID counter, VIM-2 inhibitor, NALP1 inh, SUMO HTRF inh, IMP-1 inh)
CC(=O)c1ccc(OCC(O)CN2CCN(Cc3ccccc3)CC2)cc1 (stereo not drawn)	NALP1 inh 40.8
COc1ccc(C(=O)NC2CCN(Cc3c(F)cccc3Cl)CC2)cc1OC	none
O=C(NC1CCCC1)c1ccc2nc(-c3ccco3)c(-c3ccco3)nc2c1	SUMO HTRF inh 51.4
O=C(CCS(=O)(=O)c1ccc(Cl)cc1)N1CCN(c2ccccc2F)CC1	NALP1 inh 28.5
COC(=O)c1cc(-c2ccc(OC)c(OC)c2)c2c(=O)[nH]c(=O)n(C)c2n1	VIM-2 inhibitor 9.4
O=C(c1ccccc1)c1ccc(OCCCN2CCCC2)cc1	SUMO Mot1 rescue active
CCCCCC1(C)NC(=S)N(c2ccccc2)N1 (stereo not drawn)	SUMO Mot1 rescue 300
COc1ccccc1N1CCN(C(=O)c2ccc3[nH]c4c(c3c2)CC(C)CC4)CC1 (stereo not drawn)	none
Cc1ccc(CNC(=O)/C(C#N)=C\c2ccc(N(C)C)cc2)cc1	SUMO HTRF inh 54.5
NC(N)=NCCC[C@H](NC(=O)OCc1ccccc1)C(=O)O	none
Cc1ccc(C)c(CSc2nnc([C@@H]3CCCN3)o2)c1	IMP-1 inh 5.0 (no result: NALP1 inh)
Cc1cc(C)n2nc(CC#N)c(C#N)c2n1	none
CC(C)OC(=O)C(C(=O)C(F)(F)F)c1cc(NS(=O)(=O)c2ccc3ccccc3c2)c2ccccc2c1O (stereo not drawn)	SUMO HTRF inh 71, IMP-1 inh 9.1
Cc1sc2ncnc(NCC(c3ccco3)N3CCCC3)c2c1C (stereo not drawn)	VIM-2 inhibitor 10.6 (no result: SUMO Mot1 rescue)
CCOC(=O)N1CCN(C(=S)NC(=O)c2ccc(Br)cc2)CC1	none
Oc1ccc(/C=N\Nc2cc(N3CCOCC3)nc(N3CCOCC3)n2)c(O)c1	SUMO HTRF inh inconclusive
COc1ccc(-c2cc(=O)oc3cc(OCC(C)=O)ccc23)cc1	none
CCN(CC)CCCNc1nc2cc(OC)c(OC)cc2c2nc(-c3ccccc3)nn12	DNA FID counter 50.5
C/C(=N\Nc1cccc(C(=O)O)c1)c1ccc(Cl)s1	none
O=C(CSc1nnc(Cn2nnc(-c3ccccc3)n2)n1-c1ccccc1)Nc1ccccc1	IMP-1 inh 4.7
Nc1nc2ccc([N+](=O)[O-])cc2[nH]1	none
COc1ccc(O)c(C(=O)c2cnn(C(=O)c3cccc(S(=O)(=O)N4CCOCC4)c3)c2)c1	none
C=CCOn1c(=O)c(-c2cc3ccccc3o2)[n+]([O-])c2ccccc21	NALP1 inh 28.3
CC(=O)N1CCOc2ccc(S(=O)(=O)Nc3ccc(Cl)cn3)cc21	IMP-1 inh 21.8
CC1=NNC(=O)/C1=C\c1cn(-c2ccccc2)nc1-c1ccc(F)cc1	none (no result: SUMO Mot1 rescue)
CC(=O)N1CCc2cc(S(=O)(=O)NC(Cc3ccccc3)C(=O)Nc3cc(C)ccn3)ccc21 (stereo not drawn)	NALP1 inh 38
Cc1ccccc1NC(=S)NCCSc1ccc(Cl)cc1	DNA FID counter 48.8, IMP-1 inh 49.8
O=C(C1=C[C@H](c2csc3ccccc23)C[C@H](OCCCCO)O1)N1CCN(Cc2ccccc2)CC1	NALP1 inh 30
Cc1nc2ccccn2c(=O)c1CCN1CCC(C(=O)c2ccc(F)cc2)CC1	SUMO Mot1 rescue 427.0!
Cc1ccnc(NC(=O)Cc2ccc(F)cc2)n1	none (no result: NALP1 inh)
Cc1ccc(S(=O)(=O)Nc2c(Cl)c(Cl)c(O)c3ccccc23)cc1	SUMO HTRF inh 92
Nc1cccc2c1C(=O)N(CCOc1ccccc1F)C2=O	IMP-1 inh 6.8
CN1CCN(S(=O)(=O)c2ccc3c4c(cccc24)C(=O)N3)CC1	none
CC(=O)N1CCOc2ccc(S(=O)(=O)NCc3ccc(Cl)cc3)cc21	none
CCCCn1nnc(NC(=O)c2ccc(-c3ccccc3[N+](=O)[O-])o2)n1	NALP1 inh 30.4
O=C(c1ccc(C(F)(F)F)cc1)N1CCN(c2ccc(N3CCOCC3)nn2)CC1	none (no result: DNA FID counter, VIM-2 inhibitor, NALP1 inh, SUMO HTRF inh, IMP-1 inh)
Cc1ccc(C(C[N+](=O)[O-])c2c(-c3ccccc3O)[nH][nH]c2=O)cc1 (stereo not drawn)	NALP1 inh 114, SUMO Mot1 rescue 272
CCC(C)NS(=O)(=O)c1ccc(OCC(=O)Nc2ccc3c(c2)OCO3)cc1 (stereo not drawn)	NALP1 inh 41
O=C(NCCCn1ccnc1)C(=O)NCC1OCCCN1S(=O)(=O)c1ccccc1 (stereo not drawn)	IMP-1 inh 10
CCn1nc(C)cc1C(=O)N1CCc2c([nH]c3ccccc23)C1c1cc(F)ccc1F (stereo not drawn)	SUMO Mot1 rescue 479.2
Cc1cc(/C=C2\SC(=S)NC2=O)c(C)n1C1CC1	VIM-2 inhibitor 7.7 (no result: SUMO Mot1 rescue)
Cc1ccc(CNC(=O)CSc2nnc(CNC(=O)c3ccccc3)o2)cc1	none
Cn1c(N)c(C(=O)COC(=O)c2cc(C(F)(F)F)nc3ccccc23)c(=O)n(Cc2ccccc2)c1=O	none
O=C(/C=C/Nc1cccc(C(F)(F)F)c1)C(F)(F)F	IMP-1 inh 5.9
O=C(Cc1cnc2ncnn2c1)N1CCc2c([nH]c3ccccc23)C1c1ccccn1 (stereo not drawn)	none
CC(=O)Nc1ccc(NC(=O)C2CC(=O)N(C(C)C)C2)cc1 (stereo not drawn)	none
CC(=O)NC(Cc1ccccc1C)C(=O)NC1CCN(c2ncccc2[N+](=O)[O-])CC1 (stereo not drawn)	none
Cc1cc(Nc2ccc(Br)c(C)c2)n2nc(C)nc2n1	VIM-2 inhibitor 10
Cc1cc(=O)oc2cc(NC(=O)C(CCCN=C(N)N)NC(=O)OCc3ccccc3)ccc12 (stereo not drawn)	DNA FID counter 41
CCOc1ccc(Oc2c(C)oc3cc(O)ccc3c2=O)cc1	NALP1 inh 25
O=C(O)c1ccc(OCC(O)Cn2c3ccccc3c3ccccc32)cc1 (stereo not drawn)	none
Cc1ccc(NC(=O)CC(C)c2ccccc2)cc1S(=O)(=O)N1CCOCC1 (stereo not drawn)	none (no result: DNA FID counter, VIM-2 inhibitor, NALP1 inh, SUMO HTRF inh, IMP-1 inh)
COc1cccc(C=Nc2cc(C)cc(C)c2)c1O	none
O=C(CSc1nnc(C2CC2)n1Cc1ccccc1)c1ccc(S(=O)(=O)N2CCOCC2)cc1	VIM-2 inhibitor 23
Cn1cc(/C=C(\NC(=O)c2ccccc2)C(=O)NCCN2CCOCC2)c2ccccc21	none
